Experimental data taken from ChEMBL document CHEMBL1124255, “7-substituted 5-amino-1-cyclopropyl-6,8-difluoro-1,4-dihydro-4-oxo-3- quinolinecarboxylic acids: synthesis and biological activity of a new class of quinolone antibacterials” (J Med Chem, 1988).
≈ marks a conversion by molar mass, not a printed value.

What was measured:
Escherichia coli [1] = experiment: Median protective dose against Escherichia coli, determined in acute, lethal systemic infection in female charles river CD-1 mice (po); assay type: functional; set-up: PD50: unit not given here; conditions: for ED50: Escherichia coli, po, read-out: PD50
Procedure, shortened: (§1)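 Female Charles River CD-1 mice (18-22 g) were challenged intraperitoneally with about 100 median lethal doses in 0.5 mL 5% hog gastric mucin. Single compound doses in a twofold rising series were given in 0.5 mL at the time of challenge: sc as aqueous solution, po by gavage in 5% gum acacia. Groups of eight mice were used per dose. PD50 was estimated from survival percentages by log probit.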

Escherichia coli [2] = experiment: Median protective dose against Escherichia coli, determined in acute, lethal systemic infection in female charles river CD-1 mice (sc); assay type: functional; conditions: read-out: PD50; procedure, shortened: as §1
DNA gyrase = DNA gyrase (Escherichia coli, UniProt P0AES4+P0AES6); experiment: 50% inhibitory concentration against DNA-gyrase; assay type: protein-complex assay
Enterobacter cloacae = experiment: Antibacterial activity against Enterobacter cloacae MA2646; assay type: functional
Escherichia coli [3] = experiment: Antibacterial activity against Escherichia coli H560; assay type: functional
Procedure, shortened: (§2)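 Minimum inhibitory concentration measured by standard microtitration, run as part of a panel of 11 bacterial organisms.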

Klebsiella pneumoniae = experiment: Antibacterial activity against Klebsiella pneumoniae MGH-2; assay type: functional; procedure, shortened: as §2
Pseudomonas aeruginosa = experiment: Antibacterial activity against Pseudomonas aeruginosa UI-18; assay type: functional; procedure, shortened: as §2
Staphylococcus aureus [4] = experiment: Antibacterial activity against Staphylococcus aureus UC76; assay type: functional; procedure, shortened: as §2
Streptococcus pyogenes = experiment: Antibacterial activity against Streptococcus pyogenes C203; assay type: functional; procedure, shortened: as §2
Providencia rettgeri = experiment: Antibacterial activity against Providencia rettgeri M1771; assay type: functional; procedure, shortened: as §2
Streptococcus pneumoniae = experiment: Antibacterial activity against Streptococcus pneumoniae SV-1; assay type: functional; procedure, shortened: as §2
Escherichia coli [5] = experiment: Antibacterial activity against Escherichia coli Vogel; assay type: functional; procedure, shortened: as §2
Enterococcus faecalis = experiment: Antibacterial activity against Streptococcus faecalis MGH-2; assay type: functional; procedure, shortened: as §2
Staphylococcus aureus [6] = experiment: Antibacterial activity against Staphylococcus aureus H-228; assay type: functional; procedure, shortened: as §2

With `CC1COc2c(N3CCN(C)CC3)c(F)c(N)c3c(=O)c(C(=O)O)cn1c23` (configuration not stated) as the molecule, how does the ED50 (Escherichia coli [1]) read?
Its ED50 is 7.5 mg/kg.

And the ED50 (Escherichia coli [2])?
The ED50 was 4.6 mg/kg.

What about the IC50 (DNA gyrase) of the same molecule?
The IC50 was 69.1 µM.

What about the MIC (Enterobacter cloacae) of the same molecule?
The MIC was 0.8 µg/mL (≈ 2.13 µM).

And the MIC (Escherichia coli [3])?
The MIC was 0.1 µg/mL (≈ 0.266 µM).

What about the MIC (Klebsiella pneumoniae) of the same molecule?
The MIC was 0.4 µg/mL (≈ 1.06 µM).

What about the MIC (Pseudomonas aeruginosa) of the same molecule?
Its MIC is 0.8 µg/mL (≈ 2.13 µM).

What about the MIC (Staphylococcus aureus [4]) of the same molecule?
Its MIC is 0.2 µg/mL (≈ 0.531 µM).

And the MIC (Streptococcus pyogenes)?
Its MIC is 3.1 µg/mL (≈ 8.24 µM).

And the MIC (Providencia rettgeri)?
Its MIC is 1.6 µg/mL (≈ 4.25 µM).

What about the MIC (Streptococcus pneumoniae) of the same molecule?
Its MIC is 3.1 µg/mL (≈ 8.24 µM).

What about the MIC (Escherichia coli [5]) of the same molecule?
Its MIC is 0.2 µg/mL (≈ 0.531 µM).

What about the MIC (Enterococcus faecalis) of the same molecule?
The MIC was 1.6 µg/mL (≈ 4.25 µM).

What about the MIC (Staphylococcus aureus [6]) of the same molecule?
Its MIC is 0.8 µg/mL (≈ 2.13 µM).

Which results are given for `CNc1c(F)c(N2CCNCC2)c(F)c2c1c(=O)c(C(=O)O)cn2C1CC1`?
ED50 (Escherichia coli [1]): 1.5 mg/kg; ED50 (Escherichia coli [2]): 0.8 mg/kg; IC50 (DNA gyrase): 36.5 µM; MIC (Enterobacter cloacae): 0.1 µg/mL (≈ 0.264 µM); MIC (Escherichia coli [3]): 0.025 µg/mL (≈ 0.0661 µM); MIC (Klebsiella pneumoniae): 0.1 µg/mL (≈ 0.264 µM); MIC (Pseudomonas aeruginosa): 1.6 µg/mL (≈ 4.23 µM); MIC (Staphylococcus aureus [4]): 0.2 µg/mL (≈ 0.529 µM); MIC (Streptococcus pyogenes): 3.1 µg/mL (≈ 8.19 µM); MIC (Providencia rettgeri): 0.8 µg/mL (≈ 2.11 µM); MIC (Streptococcus pneumoniae): 0.8 µg/mL (≈ 2.11 µM); MIC (Escherichia coli [5]): 0.1 µg/mL (≈ 0.264 µM); MIC (Enterococcus faecalis): 1.6 µg/mL (≈ 4.23 µM); MIC (Staphylococcus aureus [6]): 0.8 µg/mL (≈ 2.11 µM)

How did the ED50 (Escherichia coli [1]) turn out when `Nc1c(F)c(N2CCC(N)C2)c(F)c2c1c(=O)c(C(=O)O)cn2C1CC1` (configuration not stated) was run?
Its ED50 is 1.6 mg/kg.

What about the ED50 (Escherichia coli [2]) of the same molecule?
The ED50 was 0.4 mg/kg.

What about the IC50 (DNA gyrase) of the same molecule?
The IC50 was 7.14 µM.

And the MIC (Enterobacter cloacae)?
Its MIC is 0.006 µg/mL (≈ 0.0165 µM).

What about the MIC (Escherichia coli [3]) of the same molecule?
The MIC was 0.003 µg/mL (≈ 0.00823 µM).

And the MIC (Klebsiella pneumoniae)?
The MIC was 0.006 µg/mL (≈ 0.0165 µM).

What about the MIC (Pseudomonas aeruginosa) of the same molecule?
Its MIC is 0.05 µg/mL (≈ 0.137 µM).

What about the MIC (Staphylococcus aureus [4]) of the same molecule?
The MIC was 0.006 µg/mL (≈ 0.0165 µM).

And the MIC (Streptococcus pyogenes)?
The MIC was 0.025 µg/mL (≈ 0.0686 µM).

And the MIC (Providencia rettgeri)?
Its MIC is 0.025 µg/mL (≈ 0.0686 µM).

What about the MIC (Streptococcus pneumoniae) of the same molecule?
The MIC was 0.006 µg/mL (≈ 0.0165 µM).

And the MIC (Escherichia coli [5])?
Its MIC is 0.006 µg/mL (≈ 0.0165 µM).

And the MIC (Enterococcus faecalis)?
Its MIC is 0.025 µg/mL (≈ 0.0686 µM).

What about the MIC (Staphylococcus aureus [6]) of the same molecule?
The MIC was 0.013 µg/mL (≈ 0.0357 µM).

With `CCNCC1CCN(c2c(F)c(N)c3c(=O)c(C(=O)O)cn(C4CC4)c3c2F)C1` (configuration not stated) as the molecule, how does the PD50 (Escherichia coli [1]) read?
Its PD50 is 16.

What about the ED50 (Escherichia coli [2]) of the same molecule?
The ED50 was 2.4 mg/kg.

And the IC50 (DNA gyrase)?
The IC50 was 6.64 µM.

What about the MIC (Enterobacter cloacae) of the same molecule?
Its MIC is 0.05 µg/mL (≈ 0.123 µM).

What about the MIC (Escherichia coli [3]) of the same molecule?
Its MIC is 0.013 µg/mL (≈ 0.032 µM).

And the MIC (Klebsiella pneumoniae)?
The MIC was 0.05 µg/mL (≈ 0.123 µM).

And the MIC (Pseudomonas aeruginosa)?
The MIC was 0.4 µg/mL (≈ 0.984 µM).

What about the MIC (Staphylococcus aureus [4]) of the same molecule?
Its MIC is 0.003 µg/mL (≈ 0.00738 µM).

And the MIC (Streptococcus pyogenes)?
The MIC was 0.013 µg/mL (≈ 0.032 µM).

What about the MIC (Providencia rettgeri) of the same molecule?
The MIC was 0.05 µg/mL (≈ 0.123 µM).

What about the MIC (Streptococcus pneumoniae) of the same molecule?
The MIC was 0.003 µg/mL (≈ 0.00738 µM).

And the MIC (Escherichia coli [5])?
Its MIC is 0.05 µg/mL (≈ 0.123 µM).

And the MIC (Enterococcus faecalis)?
Its MIC is 0.025 µg/mL (≈ 0.0615 µM).

And the MIC (Staphylococcus aureus [6])?
The MIC was 0.013 µg/mL (≈ 0.032 µM).

What does the source list for `NCC1CCN(c2c(F)c(N)c3c(=O)c(C(=O)O)cn(C4CC4)c3c2F)C1` (configuration not stated)?
ED50 (Escherichia coli [1]): 12 mg/kg; ED50 (Escherichia coli [2]): 0.8 mg/kg; IC50 (DNA gyrase): 7.66 µM; MIC (Enterobacter cloacae): 0.025 µg/mL (≈ 0.0661 µM); MIC (Escherichia coli [3]): 0.003 µg/mL (≈ 0.00793 µM); MIC (Klebsiella pneumoniae): 0.025 µg/mL (≈ 0.0661 µM); MIC (Pseudomonas aeruginosa): 0.1 µg/mL (≈ 0.264 µM); MIC (Staphylococcus aureus [4]): 0.003 µg/mL (≈ 0.00793 µM); MIC (Streptococcus pyogenes): 0.003 µg/mL (≈ 0.00793 µM); MIC (Providencia rettgeri): 0.05 µg/mL (≈ 0.132 µM); MIC (Streptococcus pneumoniae): 0.003 µg/mL (≈ 0.00793 µM); MIC (Escherichia coli [5]): 0.013 µg/mL (≈ 0.0344 µM); MIC (Enterococcus faecalis): 0.013 µg/mL (≈ 0.0344 µM); MIC (Staphylococcus aureus [6]): 0.006 µg/mL (≈ 0.0159 µM)

What does the source list for `O=C(O)c1cn(C2CC2)c2c(F)c(N3CCNCC3)c(F)cc2c1=O`?
PD50 (Escherichia coli [1]): 0.45; ED50 (Escherichia coli [2]): 0.3 mg/kg; IC50 (DNA gyrase): 8.02 µM; MIC (Enterobacter cloacae): 0.05 µg/mL (≈ 0.143 µM); MIC (Escherichia coli [3]): 0.025 µg/mL (≈ 0.0716 µM); MIC (Klebsiella pneumoniae): 0.05 µg/mL (≈ 0.143 µM); MIC (Pseudomonas aeruginosa): 0.2 µg/mL (≈ 0.573 µM); MIC (Staphylococcus aureus [4]): 0.1 µg/mL (≈ 0.286 µM); MIC (Streptococcus pyogenes): 0.8 µg/mL (≈ 2.29 µM); MIC (Providencia rettgeri): 0.1 µg/mL (≈ 0.286 µM); MIC (Streptococcus pneumoniae): 0.8 µg/mL (≈ 2.29 µM); MIC (Escherichia coli [5]): 0.1 µg/mL (≈ 0.286 µM); MIC (Enterococcus faecalis): 0.4 µg/mL (≈ 1.15 µM); MIC (Staphylococcus aureus [6]): 0.4 µg/mL (≈ 1.15 µM)

For `Nc1c(F)c(N2CCNCC2)c(F)c2c1c(=O)c(C(=O)O)cn2C1CC1`, which ED50 (Escherichia coli [1]) is on record?
The ED50 was 0.8 mg/kg.

And the ED50 (Escherichia coli [2])?
Its ED50 is 0.2 mg/kg.

And the IC50 (DNA gyrase)?
Its IC50 is 7.68 µM.

What about the MIC (Enterobacter cloacae) of the same molecule?
Its MIC is 0.013 µg/mL (≈ 0.0357 µM).

And the MIC (Escherichia coli [3])?
The MIC was 0.003 µg/mL (≈ 0.00823 µM).

What about the MIC (Klebsiella pneumoniae) of the same molecule?
The MIC was 0.025 µg/mL (≈ 0.0686 µM).

And the MIC (Pseudomonas aeruginosa)?
The MIC was 0.025 µg/mL (≈ 0.0686 µM).

What about the MIC (Staphylococcus aureus [4]) of the same molecule?
The MIC was 0.013 µg/mL (≈ 0.0357 µM).

And the MIC (Streptococcus pyogenes)?
The MIC was 0.2 µg/mL (≈ 0.549 µM).

What about the MIC (Providencia rettgeri) of the same molecule?
The MIC was 0.05 µg/mL (≈ 0.137 µM).

What about the MIC (Streptococcus pneumoniae) of the same molecule?
Its MIC is 0.05 µg/mL (≈ 0.137 µM).

And the MIC (Escherichia coli [5])?
Its MIC is 0.013 µg/mL (≈ 0.0357 µM).

What about the MIC (Enterococcus faecalis) of the same molecule?
Its MIC is 0.05 µg/mL (≈ 0.137 µM).

What about the MIC (Staphylococcus aureus [6]) of the same molecule?
The MIC was 0.05 µg/mL (≈ 0.137 µM).

What does the source list for `CNCC1CCN(c2c(F)c(N)c3c(=O)c(C(=O)O)cn(C4CC4)c3c2F)C1` (configuration not stated)?
ED50 (Escherichia coli [1]): 7.5 mg/kg; ED50 (Escherichia coli [2]): 0.8 mg/kg; IC50 (DNA gyrase): 7.65 µM; MIC (Enterobacter cloacae): 0.05 µg/mL (≈ 0.127 µM); MIC (Escherichia coli [3]): 0.003 µg/mL (≈ 0.00765 µM); MIC (Klebsiella pneumoniae): 0.05 µg/mL (≈ 0.127 µM); MIC (Pseudomonas aeruginosa): 0.4 µg/mL (≈ 1.02 µM); MIC (Staphylococcus aureus [4]): 0.006 µg/mL (≈ 0.0153 µM); MIC (Streptococcus pyogenes): 0.003 µg/mL (≈ 0.00765 µM); MIC (Providencia rettgeri): 0.2 µg/mL (≈ 0.51 µM); MIC (Streptococcus pneumoniae): 0.003 µg/mL (≈ 0.00765 µM); MIC (Escherichia coli [5]): 0.025 µg/mL (≈ 0.0637 µM); MIC (Enterococcus faecalis): 0.025 µg/mL (≈ 0.0637 µM); MIC (Staphylococcus aureus [6]): 0.013 µg/mL (≈ 0.0331 µM)
